The values below come from paper PMC3972761 (Chemistry & biology, 2008).

Assay [1] concerns the target T1, purified hMGL (Homo sapiens, UniProt Q99685).
T1 sequence (Q99685 1-303): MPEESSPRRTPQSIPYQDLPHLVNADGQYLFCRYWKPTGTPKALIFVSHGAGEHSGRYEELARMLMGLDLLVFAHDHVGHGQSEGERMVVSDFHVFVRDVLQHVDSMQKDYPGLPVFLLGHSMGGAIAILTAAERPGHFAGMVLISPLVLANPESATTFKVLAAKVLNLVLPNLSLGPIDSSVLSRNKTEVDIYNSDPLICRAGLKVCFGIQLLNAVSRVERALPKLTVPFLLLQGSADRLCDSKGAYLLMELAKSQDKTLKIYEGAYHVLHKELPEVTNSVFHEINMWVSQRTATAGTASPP
Description: Inhibition of purified hMGL at fixed inhibitor:hMGL molar ratios. The settings on record: for hMGL Inhibition (%) 10 min: 50 μM AHMMCE, 1 hr preincubation. It counts as biochemical.

In assay [2] the target is T2, hMGL cysteine residues (Homo sapiens, UniProt Q99685).
T2 sequence (Q99685 1-303): T1 sequence (Q99685 1-303)
Description: MALDI-TOF MS of tryptic digest of NAM-treated hMGL. The settings on record: for Relative Alkylation of Cys39: percent alkylation of Cys39 relative to Cys208. Put shortly:
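Purified His-tagged hMGL (3 μM) was incubated 1 hr at room temperature in 10 mM Tris-HCl pH 8.0 with test compound at set molar ratios. It was desalted into 50 mM ammonium bicarbonate with 0.02% CYMAL, pH 8.0, then trypsin-digested overnight, either directly or after DTT (17 mM, 30 min) and iodoacetamide (55 mM, 1 hr, dark). Digests were analysed by MALDI-TOF MS with CHCA matrix.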

Assay [3] deals with T3, hMGL (recombinant hexa-histidine-tagged human MGL) (Homo sapiens, UniProt Q99685).
T3 sequence (Q99685 1-303): T1 sequence (Q99685 1-303)
Description: Fluorescence-based AHMMCE hydrolysis assay, E. coli lysate containing hMGL. Format: biochemical. Particulars: for hMGL inhibition potency (in words): E. coli lysate containing hMGL, 3-hr incubation, AHMMCE. Put shortly: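 Test compound was preincubated 15 min at room temperature with E. coli lysate containing hMGL (175 ng total protein) in 50 mM Tris-HCl pH 7.4 with 8% DMSO. AHMMCE was then added (20 μM final) and fluorescence (360/460 nm) read every 15 min for 3 hr. HMC formed at 2 h was quantified against an HMC standard curve, and IC50 was fitted by nonlinear regression.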

For assay [4], the system named is recombinant MGL. Particulars: read-out: IC50, recombinant MGL; time-dependent; ref Alexander and Cravatt, 2006; cited from earlier work.
The mark [5] stands for this setting: inhibitor:hMGL molar ratio 3.3:1.
Setting [6] is: inhibitor:hMGL molar ratio 8.3:1.

Marks after values point to notes of the source that are not given here.

Regarding `CN(C)C(=O)n1nnc(Cc2ccc(-c3ccccc3)cc2)n1` [AM6701, 5-((biphenyl-4-yl)methyl)-N,N-dimethyl-2H-tetrazole-2-carboxamide], the “hMGL Inhibition (%) 10 min” value came to 72% in assay [1] (inhibitor:hMGL molar ratio 1:1), 85% in assay [1] (setting [5]) and 91% in assay [1] (setting [6]).

Turning to `CCCCC/C=C\C/C=C\C/C=C\C/C=C\CCCCN1C(=O)C=CC1=O` [NAM, N-arachidonylmaleimide], the “hMGL Inhibition (%) 10 min” value in assay [1] (inhibitor:hMGL molar ratio 1:1) is 51%; in assay [1] (setting [5]), 80%; in assay [1] (setting [6]) it was 82%; in assay [1] (inhibitor:hMGL molar ratio 33:1), 84%. Further, the “hMGL inhibition achieved with partial alkylation of Cys215 and/or Cys249” value in assay [1] (molar ratio not stated at the place) is given as ~ 80%. Further, the “Relative Alkylation of Cys208” value in assay [2] (NAM:hMGL ratio 8.3:1) is listed as 0%; in assay [2] (NAM:hMGL ratio 33:1, relative to Cys39/Cys208 pair), 0% ^(a). Also, the “Relative Alkylation of Cys39” value in assay [2] (NAM:hMGL ratio 8.3:1) is on record as 0%; in assay [2] (NAM:hMGL ratio 33:1), 100% ^(a). Moreover, the “hMGL inhibition potency (in words)” value in assay [3] is on record as “markedly less potent”. Also, the “extent of hMGL inhibition at large molar excesses” value in assay [3] (large molar NAM excesses (Figure 1C)) was “completely”.

Turning to `CN(C)C(=O)n1nnnc1Cc1ccc(-c2ccccc2)cc1` [AM6702, 5-((biphenyl-4-yl)methyl)-N,N-dimethyl-1H-tetrazole-1-carboxamide], in assay [3], the “hMGL inhibition potency (in words)” value is reported as “nM range”.

Usually IC50 stands for the concentration needed to halve the response being measured. For the molecule LY2183240, in assay [4], the IC50 is around 5.3 nM.
